Assay results collected from several papers.
Target: Rho-associated protein kinase 1 (ROCK1, Homo sapiens, UniProt Q13464)

read-out | action | technique | tested at | measurement | value | Compound
enzyme activity | inhibitor |  | 15 nM | remaining activity | 48.7% | Cc1cc(-c2ccnc3[nH]cc(F)c23)cc(F)c1[C@@]1(O)[C@H](C)CN(C(=O)CN)C[C@@H]1C
binding |  |  | 1 µM | remaining binding | 106% | COc1ccc2oc(-c3ccc4nc(N)oc4c3)c/c(=N\c3ccccc3NC(=O)CCN)c2c1
enzyme activity | inhibitor |  | 0.1 µM | inhibition | -3.74% | Cc1cc(O)c(-c2ccc([C@@H](C)CN(C)C)cc2)c2c1[nH]c(=O)c1sccc12
enzyme activity | inhibitor |  | 0.1 µM | remaining activity | 7.04% | Cc1cc(-c2ccnc3[nH]cc(F)c23)cc(F)c1[C@@]1(O)[C@H](C)CN(C2CCS(=O)(=O)CC2)C[C@@H]1C
binding |  |  | 1 µM | remaining binding | 17% | CN1CCN(C(=O)c2ccc(NC(=O)Nc3ccc(N(C)c4ccnc(Nc5ccc(CS(C)(=O)=O)cc5)n4)cc3)cc2)CC1
enzyme activity | inhibitor |  | 1 µM | inhibition | 26% | C=CC(=O)N1CCC[C@@H](n2nc(-c3ccc(Oc4ccccc4)cc3)c3c(N)ncnc32)C1
binding |  | competition with immobilised ligand | 0.5 µM | remaining binding | 100% | CCCCC(=O)Nc1ccc(-c2ccc3ncn(CCC)c(=O)c3c2)cn1
enzyme activity | inhibitor |  | 1 µM | inhibition | 43% | CO[C@@H]1[C@H](N(C)C(=O)c2ccccc2)C[C@H]2O[C@]1(C)n1c3ccccc3c3c4c(c5c6ccccc6n2c5c31)C(=O)NC4
cell-free assay |  |  | 1 µM | remaining signal | 100% | C[C@H]1CC[C@H](n2c3cnccc3c3cnc(Nc4ccc5c(n4)CCN(C(=O)CO)C5)nc32)CC1
